Drawing on ChEMBL document CHEMBL1146581, “Induction of apoptosis by xanthones from mangosteen in human leukemia cell lines” (J Nat Prod, 2003), this text covers IC50 and Activity for six compounds.

pIC50: −log10 of the molar value. The source made the active and inactive calls. No cut-off for these calls is given here.

Data set [1] has as its system HL-60. The data set can be described thus: Cytotoxicity against human HL60 cells assessed as cell viability after 72 hrs by Trypan blue exclusion test. Type of data set: functional, cell-based. Conditions: HL-60, 72 h. Put shortly:
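HL60 (RIKEN Cell Bank) in RPMI-1640 with 10% heat-inactivated FBS, seeded at 1 × 10^5/mL. Exposed for 72 h to 5–40 µM compound added in DMSO (final 0.1% v/v). Viable cells counted by trypan blue dye exclusion. IC50 read from concentration–growth curves. Means ± SD of three experiments.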

Data set [2] relates to K562. The data set can be described thus: Cytotoxicity against human K562 cells assessed as cell viability at 10 uM after 72 hrs by Trypan blue exclusion test. The format is functional, cell-based. Put shortly: (§1)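 Leukemia lines (RIKEN Cell Bank) grown in RPMI-1640 with 10% heat-inactivated FBS. Growth curves were followed at 1, 2, 5 and 10 µM compound delivered in DMSO (final 0.1% v/v), with untreated controls. Viable cell number counted by trypan blue dye exclusion in a counting chamber.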

The subject of data set [3] is NB-4. Description: Cytotoxicity against human NB4 cells assessed as cell viability at 10 uM after 72 hrs by Trypan blue exclusion test. Type of data set: functional, cell-based. A digest of the protocol:
as §1

For data set [4], the system named is U-937. Description: Cytotoxicity against human U937 cells assessed as cell viability at 10 uM after 72 hrs by Trypan blue exclusion test. Type of data set: functional, cell-based. Put shortly: as §1
Data set [5] concerns K562. Description: Cytotoxicity against human K562 cells assessed as cell viability at 5 uM after 72 hrs by Trypan blue exclusion test. Type of data set: functional, cell-based. Put shortly: as §1
Data set [6] deals with NB-4. The data set can be described thus: Cytotoxicity against human NB4 cells assessed as cell viability at 5 uM after 72 hrs by Trypan blue exclusion test. Type of data set: functional, cell-based. Put shortly: as §1
Data set [7] has as its system U-937. The data set can be described thus: Cytotoxicity against human U937 cells assessed as cell viability at 5 uM after 72 hrs by Trypan blue exclusion test. The format is functional, cell-based. A digest of the protocol:
as §1

Data set [8] relates to PBMC. The data set can be described thus: Cytotoxicity against concanavalin A-stimulated human PBMC cells at 10 uM after 72 hrs by Trypan blue exclusion test. The format is cell-based. A digest of the protocol: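 Lymphocytes from healthy donors in RPMI-1640 with 10% heat-inactivated FBS, stimulated with concanavalin-A (75 µg/mL) for 48 h, then exposed to compound in DMSO (final 0.1% v/v). Viable cells counted by trypan blue dye exclusion in a counting chamber.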

Data set [9] relates to HL-60. The data set can be described thus: Induction of apoptosis in human HL60 cells assessed as nuclear condensation and fragmentation at 10 uM after 24 hrs using Hoechst stain by fluorescence microscopy. The format is functional, cell-based. A digest of the protocol: (§2)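 Cells treated 24 h at 10 µM. Hoechst 33342 was added to the medium at 5 µg/mL for 30 min. Cells were then washed in PBS and nuclear condensation/fragmentation was scored by fluorescence microscopy (×400).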

In data set [10] the test system is K562. The data set can be described thus: Induction of apoptosis in human K562 cells assessed as nuclear condensation and fragmentation at 10 uM after 24 hrs using Hoechst stain by fluorescence microscopy. Type of data set: functional, cell-based. A digest of the protocol:
as §2

The subject of data set [11] is NB-4. Description: Induction of apoptosis in human NB4 cells assessed as nuclear condensation and fragmentation at 10 uM after 24 hrs using Hoechst stain by fluorescence microscopy. The format is functional, cell-based. Put shortly: as §2
Data set [12] deals with U-937. The data set can be described thus: Induction of apoptosis in human U937 cells assessed as nuclear condensation and fragmentation at 10 uM after 24 hrs using Hoechst stain by fluorescence microscopy. Type of data set: functional, cell-based. A digest of the protocol: as §2
Data set [13] relates to HL-60. The data set can be described thus: Induction of apoptosis in human HL60 cells assessed as DNA ladder formation at 10 uM after 24 hrs by agarose gel electrophoresis. Type of data set: functional, cell-based.
Data set [14] concerns K562. The data set can be described thus: Induction of apoptosis in human K562 cells assessed as DNA ladder formation at 10 uM after 24 hrs by agarose gel electrophoresis. The format is functional, cell-based.
For data set [15], the system named is NB-4. The data set can be described thus: Induction of apoptosis in human NB4 cells assessed as DNA ladder formation at 10 uM after 24 hrs by agarose gel electrophoresis. Type of data set: functional, cell-based.
Data set [16] has as its system U-937. The data set can be described thus: Induction of apoptosis in human U937 cells assessed as DNA ladder formation at 10 uM after 24 hrs by agarose gel electrophoresis. The format is functional, cell-based.
Data set [17] concerns HL-60. The data set can be described thus: Induction of apoptosis in human HL60 cells assessed as caspase 3 activation at 10 uM by Western blot. Type of data set: functional, cell-based. Put shortly:
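HL60 treated with 10 µM over a time course. Lysis was in Tris pH 7.4/NP-40/deoxycholate/SDS buffer with protease inhibitors, 30 min on ice. 10 µg protein was run on a 5–20% SDS gradient gel and blotted to PVDF. The blot was probed overnight at 4 °C with rabbit anti-caspase-3, then HRP anti-rabbit, and detected by ECL. Pro (32 kD) and active (19/17 kD) forms were read.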

`COc1cc2oc3cc(O)c(OC)c(CC=C(C)C)c3c(=O)c2c(O)c1CC=C(C)C`: in data set [1], the pIC50 is 5.12.
As for `COc1c(O)cc2oc3cc(O)c(CC=C(C)C)c(O)c3c(=O)c2c1CC=C(C)C` [MANGOSTIN], the pIC50 in data set [1] is 5.17. Further, the outcome in data set [2], in [3], in data set [4], in [5], in [6] and in data set [7] was Active. For the same compound, the outcome in data set [9], in data set [10], in [11], in data set [12], in data set [13] and in data set [14] was Active. Further, the result in data set [15], in data set [16] and in data set [17] was Active. In data set [8], the Activity result is given as “Non-toxic”.
For `COc1cc2oc3ccc(O)cc3c(=O)c2c(O)c1CC=C(C)C`, the pIC50 in data set [1] is 4.63.
Take `CC(C)=CCc1c(O)cc2oc3cc(O)c(O)c(CC=C(C)C)c3c(=O)c2c1O`: the pIC50 in data set [1] is 5.21.
With `CC(C)=CCc1c(O)cc2oc3c(CC=C(C)C)c(O)c(O)c(CC=C(C)C)c3c(=O)c2c1O` [GARCINONE E], in data set [1], the pIC50 is 4.82.
For the compound `CC(C)=CCC/C(C)=C/Cc1c(O)cc2oc3c(O)cccc3c(=O)c2c1O` [MANGOSTINONE], the negative logarithm of the IC50 (pIC50) in data set [1] was 4.72.
